Assay results: PubChem BioAssay AID2520 (Sanford-Burnham Center for Chemical Genomics, 2010)
Screen size: about 330,000 compounds; about 350 (0.11%) were called active. This is one part of a sample in which actives are shown more often than they occur.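 Rule for the calls: active = activation more than six SD over the plate average, tested at 20 µM; inactive = the rest.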

Each molecule was assayed against Apelin receptor (Homo sapiens) (UniProt P35414) (assay: agonists of human apelin receptor APJ, primary screen, CHO-K1 cells, PathHunter beta-arrestin, luminescence (AID 2520)). Conditions: at 20 µM, active compounds read high, 0% DMSO wells, 100% apelin.
Sequence of Apelin receptor (Homo sapiens) (P35414 whole entry, looked up, the tested form may be a part): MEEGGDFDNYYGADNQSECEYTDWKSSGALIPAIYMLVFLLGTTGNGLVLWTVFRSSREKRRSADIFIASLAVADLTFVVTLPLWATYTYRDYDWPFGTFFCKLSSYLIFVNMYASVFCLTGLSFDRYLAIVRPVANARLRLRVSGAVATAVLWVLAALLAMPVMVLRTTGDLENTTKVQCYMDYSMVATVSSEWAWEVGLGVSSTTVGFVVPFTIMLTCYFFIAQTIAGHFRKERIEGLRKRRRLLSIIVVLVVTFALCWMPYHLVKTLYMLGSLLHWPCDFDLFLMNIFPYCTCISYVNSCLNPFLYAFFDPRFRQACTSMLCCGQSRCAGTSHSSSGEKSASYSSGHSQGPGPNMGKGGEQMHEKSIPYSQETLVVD
In short: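 Test system: CHO-K1 APJ beta-arrestin complementation cell line. Amount: cell density 1000 per well. Controls: DMSO negative, 10 nM Apelin-13 positive. Signal: luminescent beta-gal fragment complementation, chemiluminescent substrate. Read-out basis: agonist-driven arrestin binding to APJ. Timing: compound stimulation 90 min at 25 °C, detection 60 min.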

activation, active:
COc1cc(NC(=O)C2=C(C)OCCS2)c(Cl)cc1C(=O)NCCN1CCN(C)CC1 18.9%
COc1ccc(C(=O)O/N=C(\N)Cc2ccc(Cl)cc2Cl)cc1OC 11.8%
CCC(C)(C)C1CCC(=NNC(=O)c2ccc(Br)o2)CC1 (centres undefined) 19.8%
CCN1C(=O)c2cccc3c(N)ccc1c23 24%

activation, inactive:
Cc1ccnc(NC(=O)CCC(=O)N(CC(=O)NCCc2ccccc2)Cc2cccs2)c1 -3.93%
COC(=O)c1ccc(COc2ccc(/C=N/NC(=O)C(=O)Nc3ccc(OC)cc3)cc2OC)o1 -4.37%
Cc1csc(SCC(=O)N(c2ccccc2)C(C)C)n1 -5.06%
CN(C(=O)c1cccc(NC(=O)Cc2ccc([N+](=O)[O-])cc2)c1)C1CCC1 0.477%
CCN(CC)CCNc1nc(-c2ccc(OC(F)F)cc2)c(C)s1 -1.98%
CC(=O)N1CCCc2cc(S(=O)(=O)N3CCCC(C(=O)NCc4ccc(Cl)cc4)C3)ccc21 (centres undefined) -0.0955%
CC1=NN(C(=O)CCc2ccccc2O)C(O)(C(F)(F)F)C1 (centres undefined) -2.46%
CC1(C)NC(=O)N(CC(=O)N2CCN(S(=O)(=O)c3ccccc3F)CC2)C1=O -2.41%
CC(C)NC(=O)Nc1cccc2c1O[C@@H](CN(C)S(=O)(=O)c1ccc(F)cc1)[C@@H](C)CN([C@H](C)CO)C2=O -0.163%
COc1cccc2c(O)cc(=O)n(C)c12 -2.86%
Cn1c(CC(=O)Nc2ccc(F)cc2)nnc1SCC(=O)NC1CCCCC1 -3.67%
CCC(=O)Nc1c(C)n[nH]c1C -0.823%
CCN1CCN(C(=O)CCN2C(=O)c3ccccc3C2=O)CC1 -1.85%
CCCCNC(=O)c1ccccc1NC(=O)C1=C(C)OCCS1 0.515%
COC(=O)C1C(=O)CC(C)(O)C(C(=O)OC)C1c1ccc2c(c1)OCO2 (centres undefined) 2.74%
O=C(N[C@@H](Cc1c[nH]c2ccccc12)C(=O)O)OCC1c2ccccc2-c2ccccc21 7.88%
CCOC(=O)C1=C(CC)OC(N)=C(C#N)C1c1ccc(F)cc1F (centres undefined) -3.78%
COc1ccc(C)cc1N(CC(=O)NC(C)c1ccccc1)S(C)(=O)=O (centres undefined) -1.79%
COC(=O)c1ccc(NC(=O)CSc2nnc(C3CC3)n2C)cc1 -3.11%
CCCCN(CC)C(=O)CN(C)S(=O)(=O)c1cccc2nsnc12 -2.83%
CCOC(=O)c1sc(=NC(=O)/C=C/c2cccs2)n(C)c1C -1.39%
Cc1c(Cl)c([N+](=O)[O-])nn1Cc1ccc(C(=O)N/N=C\c2cc(Cl)ccc2O)o1 1.67%
CN1CCN(CC#CCC2(O)c3ccccc3-c3ccccc32)CC1 -0.677%
Cc1ccc(S(=O)(=O)N(C)C)cc1NC(=O)/C=C/c1cccs1 2.48%
COC(=O)c1ccc(C)c(NC(=O)C2CC(=O)N(C3CCCC(C)C3C)C2)c1 (centres undefined) -2.02%
CCn1c(SCC(=O)NC2CC2)nnc1-c1ccncc1 -8.09%
O=Cc1ccc(OCc2cn3ccccc3n2)cc1 -1.42%
COc1ccc(C/C(N)=N/OC(=O)c2ccco2)cc1OC 6.23%
CCOc1ccc(CN2CCN(Cc3ccon3)CC2CCO)cc1 (centres undefined) -0.588%
CN(CCc1ccccn1)C(=O)c1ccc(OC2CCN(Cc3ccccn3)CC2)cc1 -8.78%
CC(=O)c1ccc(OCC(O)CN2CCN(S(=O)(=O)c3cccc(Br)c3)CC2)cc1 (centres undefined) -1.5%
CSc1nccc(NC(=O)c2ccc(C(C)(C)C)cc2)n1 1.31%
O=C(O)c1cccc2c1C(=O)N(C1CCCCC1)C2 -1.33%
Cc1n[nH]c(=O)n1-c1ccc(Oc2ccccc2)cc1 -4.14%
Cc1ccnc(SCCn2c(N(C)Cc3ccccc3)nc3c2c(=O)n(C)c(=O)n3C)n1 -0.694%
O=C1NC(=Nc2ccc(Cl)cc2)SC1Cc1cccc(Cl)c1Cl (centres undefined) -3.58%
CCOc1cc2[nH]c(=S)n(CCN3CCCCC3C)c(=O)c2cc1OCC (centres undefined) 7.97%
COc1cccc(CSc2nc3nc(C)cc(C)n3n2)c1 -1.45%
NS(=O)(=O)c1ccc(CCNC(=O)COC(=O)COc2cccc(C(F)(F)F)c2)cc1 -3.07%
O=C(Nc1ccc(Cl)cc1)c1cc2nc(C3CC3)cc(C(F)(F)F)n2n1 -4.3%
CC(C)(C)C1CCC(=NNC(=O)c2ccc(Br)o2)CC1 (centres undefined) -3.06%
NC(=O)CN1CCCC1c1ccc2c(c1)OCCO2 (centres undefined) 0.777%
CSc1cccc(NC(=S)N(C(C)C)C(C)c2ccccn2)c1 (centres undefined) 1.84%
CCCCC(=O)Nc1cc(C)c2c(=O)oc3ccccc3c2n1 7.83%
CC(C)(C)n1nnc(CCc2nnn(C(C)(C)C)n2)n1 -4.6%
O=C1C=CC(=O)N1c1ccc(N2CCCCC2)cc1 -5.18%
Cc1nn(Cc2ccccc2)c(C)c1C(=O)NCCCN1CCCC1=O -4.22%
CCOc1ccc(/C=C/C(=O)N(CC)CC(=O)NCc2cccs2)cc1OC 8.54%
CN(CCC1CCOCC1)Cc1cn[nH]c1-c1ccc(-c2ccccc2)cc1 -3.69%
COc1ccccc1N(C)S(=O)(=O)c1ccc(Cl)c(C(=O)Nc2ccncc2)c1 4.67%
COc1ccc(C)cc1NC(=O)c1cc(-c2ccccc2)nc2c1cnn2C(C)C -4.65%
N#CC1=C(N)N(c2ccc(F)cc2)C(=O)C1 -4.08%
O=C(O)Cc1ccc(NC(=O)C2CCCCC2C(=O)O)cc1 (centres undefined) -3.2%
CCOC(CNC(=O)C(=O)NCC(c1ccco1)N1CCN(c2ccc(OC)cc2)CC1)OCC (centres undefined) -4.81%
Cc1ccccc1NC(=O)CSc1nc2ccc(Nc3nc(N4CCOCC4)nc(N4CCOCC4)n3)cc2s1 8.35%
